Laboratory results reported in publication PMC11164214 (International Journal of Nanomedicine, 2024).
Values belong to the molecule of their own block, whether it stands above or below them.

How the values were obtained:
In vitro release assay = assay type: physicochemical; details: 37°C
Outline: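 Dynamic dialysis, bag MWCO 8–14 kDa. Liposomal DHA, or DHA dispersed in 0.5% w/v carboxymethyl cellulose sodium as control. Incubated in SGF (pH 1.2) for 2 h, then SIF (pH 6.8) for 22 h, at 37 ± 0.5°C with shaking at 150 rpm. Medium sampled at 0.5–24 h and replaced with fresh medium. DHA measured by UV‒Vis after treatment in 2% NaOH:ethanol (4:1, v/v) at 60°C for 30 min; absorbance at 238 nm.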

[1] = Intestinal lymphatic transport inhibition study; assay type: in vivo, rats; details: CHX 3.0 mg/kg i.p. 1 h before, oral 10 mg/kg DHA
Outline: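 Male Sprague-Dawley rats (200 ± 20 g) given cycloheximide 3.0 mg/kg i.p. to block chylomicron secretion. One hour later, oral DHA suspension or liposomal DHA at 10 mg/kg DHA equivalent. Plasma DHA quantified by validated HPLC‒MS/MS after ether extraction, with artemisinin as internal standard. Means ± SD, n = 4.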

[2] = Biodistribution in mesenteric lymph nodes after oral administration; assay type: in vivo, mice
Outline: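 Male ICR mice (20 ± 2 g), acclimatised 1 week. Single oral dose of 4 mg/kg DiR as free-dye solution or liposomes (dye at 8% w/w in lipid). Mice killed at 1, 2, 4 and 6 h; intestinal tracts and MLNs excised for ex vivo fluorescence imaging (means ± SD, n = 3). Dil formulations given orally at 4 mg/kg; MLNs examined by CLSM at 4 h.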

cumulative release rate of DHA at 12 h (In vitro release assay; SGF 2 h then SIF): 94.29%
DHA released during the first 2 h in SGF (In vitro release assay; SGF pH 1.2, 2 h): more than 65%
decrease of AUC0~8 of DHA in CHX pretreated rats [1]: little influence
decrease of Cmax of DHA in CHX pretreated rats [1]: little influence
Compound: C[C@H]1[C@@H](O)O[C@@H]2O[C@@]3(C)CC[C@H]4[C@H](C)CC[C@@H]1[C@@]24OO3 [DHA, Dihydroartemisinin]

accumulation / fluorescence signal in the MLNs (ex vivo imaging) ([2]; oral 4 mg/kg DiR): rare fluorescence signal
Compound: CCCCCCCCCCCCCCCCCCN1/C(=C/C=C/C=C/C=C/C2=[N+](CCCCCCCCCCCCCCCCCC)c3ccccc3C2(C)C)C(C)(C)c2ccccc21.[I-] [free DiR, 1,1’-dioctadecyl-3,3,3’,3’-tetramethylindotricarbocyaine iodide]

red fluorescence signal in the MLNs (CLSM) ([2]; oral 4 mg/kg Dil, 4 h): negligible
Compound: CCCCCCCCCCCCCCCCCCN1/C(=C/C=C/C2=[N+](CCCCCCCCCCCCCCCCCC)c3ccccc3C2(C)C)C(C)(C)c2ccccc21.[O-][Cl+3]([O-])([O-])[O-] [free Dil, 1,1’-Dioctadecyl-3,3,3’,3’-tetramethylindocarbocyanine perchlorate]
